Assay results published in ChEMBL document CHEMBL3621067, “Antihyperlipidemic morpholine derivatives with antioxidant activity: An investigation of the aromatic substitution” (Bioorg Med Chem, 2015).

Key:
[1] = molecular target: T1, Squalene synthase (Rattus norvegicus) (UniProt Q02769); experiment: Inhibition of squalene synthase in rat liver microsomes assessed as reduction in conversion of [3H]farnesyl pyrophosphate to squalene at 50 uM incubated for 30 mins by liquid scintillation counting
T1 sequence (whole entry): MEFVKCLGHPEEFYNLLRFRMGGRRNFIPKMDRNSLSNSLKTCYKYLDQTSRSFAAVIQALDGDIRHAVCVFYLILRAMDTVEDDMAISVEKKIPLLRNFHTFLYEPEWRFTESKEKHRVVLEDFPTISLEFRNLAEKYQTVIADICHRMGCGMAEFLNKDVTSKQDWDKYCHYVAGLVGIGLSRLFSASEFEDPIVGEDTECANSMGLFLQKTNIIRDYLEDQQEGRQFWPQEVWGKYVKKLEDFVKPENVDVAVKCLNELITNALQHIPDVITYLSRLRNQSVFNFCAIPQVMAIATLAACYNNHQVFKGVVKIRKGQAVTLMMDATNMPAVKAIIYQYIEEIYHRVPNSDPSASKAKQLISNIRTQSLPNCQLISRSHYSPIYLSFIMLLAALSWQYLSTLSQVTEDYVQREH
In short: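 Rat liver microsomes (18 μg protein/mL) in 50 mM phosphate, pH 7.4, with 10 mM MgCl2 and 0.5 mM NADPH; compounds in ethanol. Preincubated 10 min at 37 °C, then started with [3H]FPP (0.5 μM, 0.27 Ci/mmol) for 10 min at 37 °C. Stopped with 15% ethanolic KOH, heated 65 °C for 30 min, extracted into petroleum ether, and squalene counted by scintillation. Run in duplicate.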

[2] = tested on: Liver; experiment: Antioxidant activity in rat heat-inactivated rat hepatic microsomes assessed as inhibition of TBAR level incubated for 45 mins by spectrophotometry; assay type: functional; conditions: 0.75 h
In short: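 Heat-inactivated liver microsomes from untreated rats (2.5 mg protein/mL, 4 mM fatty acid residues) with 0.2 mM ascorbic acid in Tris–HCl/KCl (50/150 mM, pH 7.4); compounds in DMSO, 10 μM to 1 mM. Incubated at 37 °C for 45 min; TBAR read at 535 against 600 nm. Run in duplicate; IC50 is the mean concentration giving 50% inhibition of control peroxidation.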

[3] = molecular target: T1, Squalene synthase (Rattus norvegicus); experiment: Inhibition of squalene synthase in rat liver microsomes assessed as reduction in conversion of [3H]farnesyl pyrophosphate to squalene at 10 uM […] by liquid scintillation counting method
[4] = tested on: Rattus norvegicus; experiment: Antihyperlipidemic activity in Triton WR1339-induced hyperlipidemic rat assessed as reduction in plasma total cholesterol at 56 umol/kg, ip dosed 1 hr after Triton WR1339 challenge and measured 24 hrs post dose relative to control; assay type: functional
In short: (§1)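 Rats given Triton WR1339 to induce acute hyperlipidemia, established 24 h later; compounds given ip at 56 μmol/kg. Animals held at 22 °C on a 12 h light/dark cycle with free chow and water. Plasma lipids measured in duplicate; values are the mean of 8–10 rats per compound, expressed as % decrease versus hyperlipidemic controls; significance by Student's test.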

[5] = tested on: Rattus norvegicus; experiment: Antihyperlipidemic activity in Triton WR1339-induced hyperlipidemic rat assessed as reduction in plasma triglyceride level at 56 umol/kg, ip dosed 1 hr after Triton WR1339 challenge and measured 24 hrs post dose relative to control; assay type: functional; in short: as §1
[6] = tested on: Rattus norvegicus; experiment: Antihypercholesterolemic activity in Triton WR1339-induced hyperlipidemic rat assessed as reduction in plasma LDL-C level at 56 umol/kg, ip dosed 1 hr after Triton WR1339 challenge and measured 24 hrs post dose relative to control; assay type: functional
In short: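 Rats, housed at 22 °C on a 12 h light/dark cycle with free chow and water, given Triton WR1339 to induce acute hyperlipidemia (established 24 h later). Compound given ip at 56 μmol/kg. Plasma LDL measured in duplicate and expressed as % decrease versus hyperlipidemic controls; mean of 8–10 rats per compound.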

[7] = molecular target: T2, Squalene synthase (Rattus norvegicus, UniProt Q02769); experiment: Inhibition of squalene synthase in rat liver microsomes assessed as reduction in conversion of [3H]farnesyl pyrophosphate to squalene incubated for 30 mins by liquid scintillation counting
T2 sequence (Q02769 whole entry): T1 sequence (whole entry)

| inhibition [1] | IC50 [2] | inhibition [3] | SMILES | inhibition in vivo at 56 µmol/kg [4] | inhibition in vivo at 56 µmol/kg [5] | inhibition in vivo at 56 µmol/kg [6] | IC50 [7] |
| --- | --- | --- | --- | --- | --- | --- | --- |
| 29% |  |  | CN1CC(O)(c2ccc(-c3nccs3)cc2)OC2CCCCC21 (stereo unspecified) |  |  |  |  |
|  | 135 µM | 61% | CN1CC(O)(c2ccc(-c3ccc(O)cc3)cc2)OC2CCCCC21 (stereo unspecified) | 54% | 48% |  |  |
|  |  |  | CCC(C)(C)C(=O)O[C@H]1C[C@@H](C)C=C2C=C[C@H](C)[C@H](CC[C@@H]3C[C@@H](O)CC(=O)O3)[C@H]21 [SIMVASTATIN] | 75% | 0% | 70% |  |
|  | 214 µM | 67% | CN1CC(O)(c2ccc(-c3ccc(C(C)(C)C)cc3)cc2)OC2CCCCC21 (stereo unspecified) | 17% | 15% |  |  |
|  | 73 µM | 29% | CN1CCOC(O)(c2ccc(-c3ccc([N+](=O)[O-])cc3)cc2)C1 (stereo unspecified) | 41% | 44% |  |  |
|  | 57 µM |  | CN1CC(O)(c2ccc(-c3ccc([N+](=O)[O-])cc3)cc2)OC2CCCCC21 (stereo unspecified) | 62% | 20% |  |  |
|  | 410 µM | 40% | CC(C)(C)c1ccc(-c2ccc(C3(O)CN4CCCCC4CO3)cc2)cc1 (stereo unspecified) | 64% | 59% |  |  |
| 30% |  |  | CN1CCOC(O)(c2ccc(-c3nccs3)cc2)C1 (stereo unspecified) |  |  |  |  |
|  | 191 µM | 76% | CN1CC(O)(c2ccc3c(ccc4ccccc43)c2)OC2CCCCC21 (stereo unspecified) | 49% | 59% | 20% | 5.5 µM |
|  | 91 µM | 61% | CN1CCOC(O)(c2ccc(-c3ccc(C(C)(C)C)cc3)cc2)C1 (stereo unspecified) | 45% | 47% |  |  |
|  | 539 µM | 43% | O=[N+]([O-])c1ccc(-c2ccc(C3(O)CN4CCCCC4CO3)cc2)cc1 (stereo unspecified) | 59% | 31% |  |  |
|  | 198 µM | 87% | OC1(c2ccc3c(ccc4ccccc43)c2)CN2CCCCC2CO1 (stereo unspecified) | 40% | 66% | 53% | 0.7 µM |
|  | 134 µM | 7% | Oc1ccc(-c2ccc(C3(O)CN4CCCCC4CO3)cc2)cc1 (stereo unspecified) | 40% | 43% |  |  |
| 35% | 1000 µM |  | OC1(c2ccc(-c3nccs3)cc2)CN2CCCCC2CO1 (stereo unspecified) | 21% | 58% |  |  |

| SMILES | inhibition [1] | IC50 [2] | inhibition [3] | inhibition in vivo at 56 µmol/kg [4] | inhibition in vivo at 56 µmol/kg [5] | inhibition in vivo at 56 µmol/kg [6] | IC50 [7] |
| --- | --- | --- | --- | --- | --- | --- | --- |
| CN1CC(O)(c2ccc(C3CCCCC3)cc2)OC2CCCCC21 (stereo unspecified) |  | 180 µM | 18% | 51% | 20% | 23% | 42 µM |
| CN1CCOC(O)(c2ccc3c(ccc4ccccc43)c2)C1 (stereo unspecified) |  | 174 µM | 48% | 58% | 69% | 52% | 8.8 µM |
| CN1CCOC(O)(c2ccc(C3CCCCC3)cc2)C1 (stereo unspecified) |  | 190 µM | 0% | 44% | 34% | 36% | > 100 µM |
| OC1(c2ccc(C3CCCCC3)cc2)CN2CCCCC2CO1 (stereo unspecified) |  | 700 µM | 9% | 80% | 70% | 62% | 80 µM |
